Results published in ChEMBL document CHEMBL1158380 (Eur J Med Chem, 2009).
pIC50: −log10 of the molar value.

Columns and labels:
[1] = tested on: SF-295; test: Cytotoxicity against human SF295 cells after 72 hrs by MTT assay; type: functional, cell-based; conditions: SF-295, 72 h
Procedure, shortened: (§1)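 Four human tumour lines (MDA/MB-435, HCT-8, SF-295, HL-60) were exposed to compound at 0.0009–5 µg/mL for 72 h. Growth was quantified by living-cell reduction of MTT to blue formazan.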

[2] = tested on: MCF7; test: Antiproliferative activity against human MCF7 cells after 48 hrs by sulforhodamine B assay; type: functional, cell-based; conditions: MCF7, 48 h
Procedure, shortened: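 MCF-7 cells from the NCI screening program, grown as monolayers in RPMI 1640 with 5% FBS at 37 °C in humidified 5% CO2. Cells were seeded 24 h before compound addition (DMSO, final 1% v/v) at varying concentrations.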

[3] = tested on: HL-60; test: Cytotoxicity against human HL60 cells after 72 hrs by MTT assay; type: functional, cell-based; conditions: HL-60, 72 h; procedure, shortened: as §1
[4] = tested on: HCT-8; test: Cytotoxicity against human HCT8 cells after 72 hrs by MTT assay; type: functional, cell-based; conditions: HCT-8, 72 h; procedure, shortened: as §1
[5] = tested on: MDA-MB-435; test: Cytotoxicity against human MDA-MB-435 cells after 72 hrs by MTT assay; type: functional, cell-based; conditions: MDA-MB-435, 72 h; procedure, shortened: as §1
[6] = species: Bos taurus; test: Displacement of [3H]colchicine from bovine brain tubulin at 5 uM by scintillation counting
Procedure, shortened: (§2)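 Electrophoretically homogeneous bovine brain tubulin (1.0 µM, 0.1 mg/mL) in a tubulin-stabilizing buffer with 5.0 µM [3H]colchicine and compound at 1.0, 5.0 or 50 µM, final DMSO 5% (v/v). Incubation was 10 min at 37 °C. Reactions were stopped with ice water and filtered through stacked DEAE-cellulose filters. Read-out is % inhibition of colchicine binding.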

[7] = species: Bos taurus; test: Displacement of [3H]colchicine from bovine brain tubulin at 50 uM by scintillation counting; procedure, shortened: as §2
[8] = Inhibition of bovine brain tubulin by spectrophotometry; set-up: species or system Bos taurus
Procedure, shortened: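 Assembly of electrophoretically homogeneous bovine brain tubulin at 10 µM (1.0 mg/mL) in 0.8 M monosodium glutamate pH 6.6 with 4% DMSO. Tubulin was preincubated with compound at varying concentrations for 15 min at 30 °C without GTP, chilled, then 0.4 mM GTP was added. After a jump from 0 to 30 °C, turbidity at 350 nm was followed for 20 min.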

[9] = species: Bos taurus; test: Displacement of [3H]colchicine from bovine brain tubulin at 1 uM by scintillation counting

| Structure (SMILES) | pIC50 [1] | pIC50 [2] | pIC50 [3] | pIC50 [4] | pIC50 [5] | Activity [6] [%] | Activity [7] [%] | pIC50 [8] | Activity [9] [%] |
| --- | --- | --- | --- | --- | --- | --- | --- | --- | --- |
| COc1ccc([S+]([O-])c2cc(OC)c(OC)c(OC)c2)cc1 (centres undefined) | 5.84 | 5.66 | 6.47 | 6.33 | 6.55 | 16 | 41 | 4.51 |  |
| COc1ccc(S(=O)(=O)c2cc(OC)c(OC)c(OC)c2)cc1 | 5.09 | 5.59 | 5.32 | 4.91 | 5.63 | 18 | 53 | < 4.40 |  |
| COc1ccc(C(=O)c2cc(OC)c(OC)c(OC)c2)cc1O [PHENSTATIN] |  | 7.47 |  |  |  | 78 |  | 6.14 | 70 |
| COc1ccc(Cc2cc(OC)c(OC)c(OC)c2)cc1 |  | 6.89 |  |  |  | 36 | 83 | 5.40 |  |
| COc1ccc(/C=C/c2cc(OC)c(OC)c(OC)c2)cc1O [E-COMBRETASTATIN A-4] |  | 8.85 |  |  |  |  |  |  | 85 |
| COc1ccc(C(=O)c2cc(OC)c(OC)c(OC)c2)cc1 |  | 6.80 |  |  |  | 50 | 95 | 5.66 |  |
| COc1ccc(Sc2cc(OC)c(OC)c(OC)c2)cc1 | 7.52 | 7.80 | 8.52 | 7.40 | 8.52 | 89 |  | 5.92 | 56 |
| COc1ccc(Cc2cc(OC)c(OC)c(OC)c2)cc1O |  | 7.23 |  |  |  | 44 | 91 | 5.54 |  |
| COc1ccc(/C=C/c2cc(OC)c(OC)c(OC)c2)cc1 |  | 8.32 |  |  |  | 97 |  | 5.96 | 74 |
| COc1ccc(CCc2cc(OC)c(OC)c(OC)c2)cc1O |  | 7.89 |  |  |  | 67 |  | 5.80 | 49 |
| COc1ccc(CCc2cc(OC)c(OC)c(OC)c2)cc1 |  | 7.11 |  |  |  | 50 | 89 | 5.59 |  |
